Test results taken from publication PMC9037101 (RSC Advances, 2021).

Legend:
[1] = assay type: in vivo, Sprague-Dawley (SD) rats; details: for AUC(0-inf) / AUC(0-t) / Cmax / Tmax / half-life: male, Sprague-Dawley, plasma, po, 15 mL kg^−1; for AUC(0-inf) / AUC(0-t) / Cmax / Tmax / half-life / absorption into blood (in words): rat; for absorption into blood (in words): oral administration of extract
[2] = Stability of the analytes in rat plasma QC samples; assay type: in vitro ADME; details: for Free-thaw stability: Measured concentration / Free-thaw stability: Accuracy: 3 free thaw cycles; for Free-thaw stability: Accuracy / Long-tern stability: Accuracy: relative error; for Long-tern stability: Accuracy / Long-tern stability: Measured concentration: −20 °C for 21 d; for Short-tern stability: Measured concentration: room temperature for 8 h
Summary of the method: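 Rat (SD male) plasma QC samples at low, medium and high levels, six replicates each. Storage conditions: 4 h at room temperature after preparation, 8 h at room temperature (short-term), 21 days at −20 °C (long-term), and three freeze (−20 °C)/thaw (room temperature) cycles over three consecutive days. Samples were methanol-precipitated with internal standard and measured by HPLC-MS/MS. Stability was reported as relative error.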

[3] = double-peak phenomenon, rat plasma, oral extract

| Structure (SMILES) | AUC(0-inf) [1] | Cmax [1] | Tmax [1] | half-life [1] | absorption into blood (in words) [1] | Free-thaw stability: Measured concentration ([2]; high QC spiked concentration) | Free-thaw stability: Measured concentration ([2]; low QC spiked concentration) | Free-thaw stability: Measured concentration ([2]; medium QC spiked concentration) | Free-thaw stability: Accuracy ([2]; high QC spiked concentration) | Free-thaw stability: Accuracy ([2]; low QC spiked concentration) | Free-thaw stability: Accuracy ([2]; medium QC spiked concentration) | Long-tern stability: Accuracy ([2]; high QC spiked concentration) | Long-tern stability: Accuracy ([2]; low QC spiked concentration) | Long-tern stability: Accuracy ([2]; medium QC spiked concentration) | Short-tern stability: Measured concentration ([2]; high QC spiked concentration) | Short-tern stability: Measured concentration ([2]; low QC spiked concentration) | Short-tern stability: Measured concentration ([2]; medium QC spiked concentration) | Long-tern stability: Measured concentration ([2]; high QC spiked concentration) | Long-tern stability: Measured concentration ([2]; low QC spiked concentration) | Long-tern stability: Measured concentration ([2]; medium QC spiked concentration) | other results |
| --- | --- | --- | --- | --- | --- | --- | --- | --- | --- | --- | --- | --- | --- | --- | --- | --- | --- | --- | --- | --- | --- |
| COc1ccc(-c2cc(=O)c3c(O)cc(O)cc3o2)cc1 [Acacetin, acacetin] | 17.7 ng·h/mL | 31.9 ± 17.6 ng/mL | 10 min | 96.87 ± 0.12 min | rapidly absorbed | 108.48 ± 6.51 ng/mL | 4.81 ± 0.22 ng/mL | 26.99 ± 4.36 ng/mL | 6.21% | 4.11% | 3.13% | 3.46% | 4.11% | 1.38% | 107.02 ± 3.38 ng/mL | 4.69 ± 0.36 ng/mL | 27.31 ± 5.34 ng/mL | 105.68 ± 9.65 ng/mL | 4.81 ± 0.27 ng/mL | 26.53 ± 3.21 ng/mL | AUC(0-t) [1]: 15.3 ng·h/mL |
| O=c1c(O)c(-c2ccc(O)c(O)c2)oc2cc(O)cc(O)c12 [Quercetin, quercetin] | 18.2 ng·h/mL | 20.1 ± 24.9 ng/mL | 5 min | 46.03 ± 0.09 min | rapidly absorbed | 67.46 ± 2.42 ng/mL | 2.78 ± 0.89 ng/mL | 17.48 ± 1.19 ng/mL | 4.62% | 5.30% | 6.72% | 6.02% | 3.03% | 5.43% | 66.98 ± 7.47 ng/mL | 2.80 ± 1.62 ng/mL | 17.12 ± 1.22 ng/mL | 68.36 ± 3.68 ng/mL | 2.72 ± 0.32 ng/mL | 17.27 ± 2.69 ng/mL | AUC(0-t) [1]: 9.31 ng·h/mL |
| C[C@@H]1O[C@@H](OC[C@H]2O[C@@H](Oc3c(-c4ccc(O)c(O)c4)oc4cc(O)cc(O)c4c3=O)[C@H](O)[C@@H](O)[C@@H]2O)[C@H](O)[C@H](O)[C@H]1O [Rutin] |  | 131 ± 18.3 ng/mL | 5 min |  | rapidly absorbed | 437.7 ± 10.02 ng/mL | 6.2 ± 1.88 ng/mL | 110.30 ± 8.24 ng/mL | 4.58% | 2.48% | 7.54% | 2.55% | 4.30% | 4.68% | 426.82 ± 18.15 ng/mL | 6.36 ± 6.81 ng/mL | 108.48 ± 7.41 ng/mL | 429.20 ± 19.79 ng/mL | 6.31 ± 5.88 ng/mL | 107.37 ± 9.98 ng/mL | AUC(0-t) [1]: 50.7 ng·h/mL; AUC0–∞ (mean ± SD) ([1]; rat plasma, single oral administration of extract 15 mL kg^−1, n = 6): 3039.62 ± 54.07 ng/L/h |
| C[C@@H]1O[C@@H](O[C@@H]2[C@@H](O)[C@H](OCCc3ccc(O)c(O)c3)O[C@H](CO)[C@H]2OC(=O)/C=C/c2ccc(O)c(O)c2)[C@H](O)[C@H](O)[C@H]1O [Acteoside, acteoside] |  | 650 ± 16.4 ng/mL | 10 min | 46.8 ± 0.35 min | rapidly absorbed | 2132.91 ± 11.91 ng/mL | 2.1 ± 0.14 ng/mL | 544.87 ± 4.54 ng/mL | 5.21% | 3.45% | 4.92% | 6.94% | 1.97% | 4.16% | 2150.14 ± 11.92 ng/mL | 2.11 ± 0.13 ng/mL | 548.82 ± 2.92 ng/mL | 2167.98 ± 18.52 ng/mL | 2.07 ± 0.12 ng/mL | 540.92 ± 9.44 ng/mL |  |
| O=c1cc(-c2ccc(O)c(O)c2)oc2cc(O)cc(O)c12 [Luteolin, luteolin] | 35.4 ng·h/mL | 77.4 ± 25.7 ng/mL | 5 min | 36.08 ± 0.24 min |  | 258.35 ± 4.86 ng/mL | 6.60 ± 0.18 ng/mL | 66.03 ± 2.64 ng/mL | 4.35% | 4.43% | 6.21% | 5.43% | 6.01% | 8.32% | 260.55 ± 0.49 ng/mL | 6.76 ± 0.18 ng/mL | 64.88 ± 0.92 ng/mL | 261.02 ± 4.65 ng/mL | 6.7 ± 0.76 ng/mL | 67.34 ± 3.63 ng/mL |  |
| O=c1cc(-c2ccc(O)cc2)oc2cc(O)cc(O)c12 [Apigenin, apigenin] |  | 146 ± 14.9 ng/mL | 180 min | 298.5 ± 0.16 min | absorbed very slowly | 494.36 ± 4.99 ng/mL | 7.34 ± 0.32 ng/mL | 124.68 ± 6.33 ng/mL | 5.51% | 3.67% | 6.63% | 3.51% | 7.06% | 6.48% | 490.89 ± 7.31 ng/mL | 7.17 ± 1.91 ng/mL | 123.78 ± 2.47 ng/mL | 484.98 ± 5.09 ng/mL | 7.58 ± 0.51 ng/mL | 124.51 ± 4.02 ng/mL | time of first peak of the plasma concentration–time curve [1, 3]: 5 min; time of second peak of the plasma concentration–time curve [1, 3]: 180 min |
